In ChEMBL document CHEMBL4402517, “Rational modification of Mannich base-type derivatives as novel antichagasic compounds: Synthesis, in vitro and in vivo evaluation” (Bioorg Med Chem, 2019):

Experiments:
[1] = Selectivity index, ratio of IC50 for African green monkey Vero cells to IC50 for Trypanosoma cruzi MHOM/Pe/2011/Arequipa; DTU 5 trypomastigote forms; format: toxicity; conditions: read-out: Selectivity Index
Method in brief: (§1)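 Bloodstream trypomastigotes were taken from BALB/c mice by cardiac puncture and diluted in RPMI with 10% FBS at 2 × 10^6/mL. They were incubated with 3.1–50.0 µM for 24 h at 37 °C in 5% CO2 and counted in a Neubauer chamber. Triplicate, at least three experiments; nonlinear regression.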

Trypanosoma cruzi [2] = test: Antitrypanosomal activity against Trypanosoma cruzi IRHOD/CO/2008/SN3;DTU 1 amastigote forms measured after 72 hrs by Giemsa staining based assay; format: functional, organism-based; conditions: IRHOD/CO/2008/SN3;DTU 1, 72 h
Method in brief: (§2)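 Vero cells (1 × 10^4/well, on coverslips) left to adhere 24 h at 37 °C, 5% CO2, then infected with trypomastigotes at MOI 10:1 for 24 h. Free parasites were removed by three PBS washes. Compounds at 3.1, 6.25, 12.5, 25 and 50 µM were incubated 72 h, and amastigotes were counted after Giemsa staining. Triplicates, two separate experiments; IC50 by nonlinear regression.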

Trypanosoma cruzi [3] = test: Antitrypanosomal activity against Trypanosoma cruzi TINF/CH/1956/Tulahuen;DTU 6 epimastigotes measured after 72 hrs by Neubauer hemocytometer; format: functional, organism-based; conditions: TINF/CH/1956/Tulahuen;DTU 6, 72 h
Trypanosoma cruzi [4] = test: Trypanocidal activity against Trypanosoma cruzi TINF/CH/1956/Tulahuen;DTU 6 trypomastigote forms infected in BALB/c albino mouse measured after 24 hrs by Neubauer chamber method; conditions: TINF/CH/1956/Tulahuen;DTU 6, 24 h
Trypanosoma cruzi [5] = test: Trypanocidal activity against Trypanosoma cruzi trypomastigote form infected in African green monkey Vero cells measured after 48 hrs by resazurin dye based assay; format: functional, organism-based
Trypanosoma cruzi [6] = test: Antitrypanosomal activity against bloodstream trypomastigote stage of Trypanosoma cruzi MHOM/Pe/2011/Arequipa; DTU 5 isolated from parasite infected BALB/c Albino mouse cardiac cells after 24 hrs by Neubauer chamber based cell counting method; format: functional, organism-based; conditions: DTU 5, 24 h
Method in brief: (§3)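 Bloodstream trypomastigotes were taken by cardiac puncture from infected BALB/c mice and diluted in RPMI + 10% heat-inactivated FBS. At 2 × 10^6/mL they were exposed to 3.1–50.0 µM (lower where needed) for 24 h at 37 °C, 5% CO2, and counted in a Neubauer chamber. Triplicates, at least three experiments; IC50 by nonlinear regression.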

Trypanosoma cruzi [7] = test: Antitrypanosomal activity against Trypanosoma cruzi MHOM/Pe/2011/Arequipa;DTU 5 amastigote forms measured after 72 hrs by Giemsa staining based assay; format: functional, organism-based; conditions: MHOM/Pe/2011/Arequipa;DTU 5, 72 h; method in brief: as §2
Vero = test: Cytotoxicity against African green monkey Vero cells measured after 72 hrs by MTT assay; format: cell-based; conditions: Chlorocebus sabaeus
Method in brief: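 Log-phase Vero cells (0.8 × 10^4/well) in RPMI-1640 + 10% heat-inactivated FBS at 37 °C, 5% CO2 were exposed 72 h to serial dilutions (10.0–200.0 µM; stocks in DMSO). MTT was then added for 4 h and absorbance read. Quadruplicates, three experiments; IC50 by nonlinear regression.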

Trypanosoma cruzi [8] = test: Antitrypanosomal activity against Trypanosoma cruzi IRHOD/CO/2008/SN3;DTU 1 epimastigotes measured after 72 hrs by Neubauer hemocytometer; format: functional, organism-based; conditions: IRHOD/CO/2008/SN3;DTU 1, 72 h
[9] = Selectivity index, ratio of IC50 for African green monkey Vero cells to IC50 for Trypanosoma cruzi TINF/CH/1956/Tulahuen;DTU 6 trypomastigote forms; format: toxicity; conditions: read-out: Selectivity Index; method in brief: as §1
[10] = Selectivity index, ratio of IC50 for African green monkey Vero cells to IC50 for Trypanosoma cruzi TINF/CH/1956/Tulahuen;DTU 6; format: toxicity; conditions: read-out: Selectivity Index
Method in brief: (§4)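 SI = Vero IC50 / epimastigote IC50. Vero cells were grown in RPMI-1640 with 10% FBS, seeded at 0.8 × 10^4 cells/well, exposed to 10.0–200.0 µM for 72 h, then given MTT for 4 h. Epimastigotes were grown in MTL with 10% FBS at 28 °C, 5 × 10^5/mL, exposed to 6.3–50 µM for 48 h, then resazurin for 24 h (570/600 nm). IC50s came from nonlinear regression.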

Trypanosoma cruzi [11] = test: Trypanocidal activity against Trypanosoma cruzi trypomastigote form infected in African green monkey Vero cells assessed as ratio of infected cells at 50 uM measured after 72 hrs by Giemsa staining based assay relative to control; format: functional
Method in brief: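 Vero cells (1 × 10^4/well, on coverslips) were infected with trypomastigotes at MOI 10:1 for 24 h and washed three times with PBS. They were treated at 3.1, 6.25, 12.5, 25 and 50 µM for 72 h at 37 °C in 5% CO2. Infected cells were counted after Giemsa staining. Triplicates, two separate determinations.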

[12] = Selectivity index, ratio of IC50 for African green monkey Vero cells to IC50 for Trypanosoma cruzi MHOM/Pe/2011/Arequipa;DTU 5; format: toxicity; conditions: read-out: Selectivity Index; method in brief: as §4
[13] = Selectivity index, ratio of IC50 for African green monkey Vero cells to IC50 for Trypanosoma cruzi IRHOD/CO/2008/SN3;DTU 1 amastigote forms; format: toxicity; conditions: read-out: Selectivity Index
Method in brief: (§5)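 Vero cells (1 × 10^4/well) were infected with trypomastigotes at MOI 10:1 for 24 h and washed with PBS. They were then exposed to 3.1–50 µM for 72 h at 37 °C in 5% CO2, and amastigotes were counted after Giemsa staining. Triplicates in two determinations; nonlinear regression.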

Trypanosoma cruzi [14] = test: Antitrypanosomal activity against Trypanosoma cruzi MHOM/Pe/2011/Arequipa;DTU 5 epimastigotes measured after 72 hrs by Neubauer hemocytometer; format: functional, organism-based; conditions: MHOM/Pe/2011/Arequipa;DTU 5, 72 h
Trypanosoma cruzi [15] = test: Antitrypanosomal activity against bloodstream trypomastigote stage of Trypanosoma cruzi IRHOD/CO/2008/SN3;DTU 1 isolated from parasite infected BALB/c Albino mouse cardiac cells after 24 hrs by Neubauer chamber based cell counting method; format: functional, organism-based; conditions: IRHOD/CO/2008/SN3;DTU 1, 24 h; method in brief: as §3
[16] = Selectivity index, ratio of IC50 for African green monkey Vero cells to IC50 for Trypanosoma cruzi IRHOD/CO/2008/SN3;DTU 1; format: toxicity; conditions: read-out: Selectivity Index; method in brief: as §4
[17] = Selectivity index, ratio of IC50 for African green monkey Vero cells to IC50 for Trypanosoma cruzi TINF/CH/1956/Tulahuen;DTU 6 amastigote forms; format: toxicity; conditions: read-out: Selectivity Index; method in brief: as §5
Trypanosoma cruzi [18] = test: Antitrypanosomal activity against Trypanosoma cruzi TINF/CH/1956/Tulahuen;DTU 6 amastigote forms measured after 72 hrs by Giemsa staining based assay; format: functional, organism-based; conditions: TINF/CH/1956/Tulahuen;DTU 6, 72 h; method in brief: as §2
[19] = Selectivity index, ratio of IC50 for African green monkey Vero cells to IC50 for Trypanosoma cruzi IRHOD/CO/2008/SN3;DTU 1 trypomastigote forms; format: toxicity; conditions: read-out: Selectivity Index; method in brief: as §1
[20] = Selectivity index, ratio of IC50 for African green monkey Vero cells to IC50 for Trypanosoma cruzi MHOM/Pe/2011/Arequipa; DTU 5 amastigote forms; format: toxicity; conditions: read-out: Selectivity Index; method in brief: as §5

Compound	selectivity ratio [1]	IC50 (Trypanosoma cruzi [2]) [µM]	IC50 (Trypanosoma cruzi [3]) [µM]	IC50 (Trypanosoma cruzi [4]) [µM]	IC50 (Trypanosoma cruzi [5]) [µM]	IC50 (Trypanosoma cruzi [6]) [µM]	IC50 (Trypanosoma cruzi [7]) [µM]	IC50 (Vero) [µM]	IC50 (Trypanosoma cruzi [8]) [µM]	selectivity ratio [9]	selectivity ratio [10]	Ratio (Trypanosoma cruzi [11]) [%]	selectivity ratio [12]	selectivity ratio [13]	IC50 (Trypanosoma cruzi [14]) [µM]	IC50 (Trypanosoma cruzi [15]) [µM]	selectivity ratio [16]	selectivity ratio [17]	IC50 (Trypanosoma cruzi [18]) [µM]	selectivity ratio [19]	further results
COc1ccc(C(=O)CCNc2ccc(F)cc2)cc1	64.8	5.4	14.4	2.7	7.1	2.1	4.7	133	25.4	48.8	9.3	10	9	24.7	14.8	3.4	5.2	20.1	6.7	39.4	selectivity ratio [20]: 27.6
COc1ccc(C(=O)CCNCCc2ccc(F)cc2)cc1	–	–	20.3	–	–	–	–	66.2	16.9	–	3.3	–	1.9	–	35.6	–	3.9	–	–	–	–
O=C(CCN1CCN(c2ccc([N+](=O)[O-])cc2)CC1)c1ccc(O)cc1	–	–	43	–	–	–	–	34.6	13	–	0.8	–	1.4	–	24.8	–	2.7	–	–	–	–
COc1ccc(C(=O)CCNCCc2ccc(C(F)(F)F)cc2)cc1	25	4.5	13.2	3.5	13.9	3.6	9.1	91.1	13.2	26.1	6.9	17	1.5	20.2	59.7	5.5	6.9	27.7	3.3	16.7	selectivity ratio [20]: 10
O=C(CCN1CCN(c2ccc(F)cc2)CC1)c1ccc(O)cc1	–	–	13	–	–	–	–	50	10.1	–	3.9	–	2.1	–	24.4	–	5	–	–	–	–
COc1ccc(C(=O)CCNc2ccc(C(F)(F)F)cc2)cc1	–	–	24.6	–	–	–	–	32.6	76.1	–	1.3	–	1.8	–	17.8	–	0.4	–	–	–	–
COc1ccc(C(=O)CCNCCc2ccc(Cl)cc2)cc1	–	–	15.2	–	–	–	–	53.5	14.6	–	3.5	–	1	–	51.6	–	3.7	–	–	–	–
COc1ccc(C(=O)CCNc2ccc(Cl)cc2)cc1	11.2	6	16.4	14.2	9	13	7.3	146	38.4	10.2	8.9	28	7.8	24.1	18.7	63	3.8	5.5	26.3	2.3	selectivity ratio [20]: 19.9
